{"source": "paper PMC2752669", "about": "(Biochemistry, 2009)", "molecules": {"B1": {"name": "h17 annealed to 5'-biotin-DNA (mixed)", "RNA": "GGCGGGGAGGAAGGGAGUAAAGUUAAUACCUUUGCUCAUUGACGUUACCCGCCGGUGCGGAUGGCGAUUGCU", "DNA": "AGCAATCGCCATCCGCACC"}}, "key": {"[1]": {"system": "helix 17 (h17) RNA from 16S rRNA", "test": "Peptide bead ELISA assay, h17 control", "type": "binding", "details": "biotin-tagged h17, 4 days, 4 °C; anti-biotin-alkaline phosphatase, BCIP", "method_in_brief": "(§1)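 Peptide beads washed, blocked overnight at 4 °C, then incubated 4 days at 4 °C with 1 μM biotin-tagged RNA (fresh RNA added daily) in HEPES-KOH pH 7.5/100 mM KCl/5 mM MgCl2 buffer. Buffer-only beads served as background. Detection: anti-biotin–alkaline phosphatase (1:8000, 1 h, room temperature), then BCIP (0.165 μg/μl, pH 9.5) overnight at 4 °C.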"}, "[2]": {"system": "A-site RNA hp-AS-pwk annealed to 5'-biotin-DNA", "test": "Peptide bead ELISA assay, hp-AS-pwk", "type": "binding, E. coli", "details": "1 μM biotin-tagged RNA, 4 days, 4 °C; anti-biotin-alkaline phosphatase, BCIP", "method_in_brief": "as §1"}, "[3]": {"system": "A-site RNA hairpin hp-AS (bacterial 16S rRNA)", "test": "Enzymatic", "type": "binding, E. coli", "details": "5 to 120 μM peptide, pH 7.2, 37 °C", "method_in_brief": "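3′-32P-pCp-labelled hp-AS (1 μl, 250,000 cpm) preincubated with test peptide (0–120 μM) in 10 mM Tris-HCl pH 7.2, 15 mM NaCl, 1 mM EDTA, 37 °C, 1.5 h. RNase A (1 μl, 0.002 U/μl) was added to 5 μl final for 30 min at 37 °C, quenched on dry ice, formamide-denatured and gel-resolved beside an alkaline-hydrolysis ladder. Fraction bound versus peptide was curve-fitted for Kd; two independent experiments.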"}, "[4]": {"system": "A-site RNA hairpin hp-AS (bacterial 16S rRNA)", "test": "Isothermal titration calorimetry of peptide into hp-AS", "type": "binding, E. coli", "details": "10 mM potassium phosphate, 100 mM KCl, pH 7.2, 10 °C; average of three independent experiments", "method_in_brief": "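RNA and test peptide were dialysed against water, dried, redissolved in buffer and degassed at 5 °C for 7 min. After a 2 μl preliminary injection, which was discarded, 20 μl injections of peptide (250–600 μM) went into hp-AS RNA (20–40 μM), spaced 300 s. Heats of peptide dilution into buffer without RNA were subtracted.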"}, "[5]": {"system": "E. coli S30 extract translation system", "test": "In vitro translation inhibition", "type": "biochemical", "method_in_brief": "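E. coli S30 extract for circular DNA, with pBESTluc plasmid carrying firefly luciferase. Amino acids, S30 premix and increasing peptide concentrations in 50 μl, 37 °C for 1–2 h. Quenched on ice 5 min, luciferase reagent added, luminescence read. Background from a sample without DNA template.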"}, "[6]": {"system": "A-site RNA hairpin hp-AS (bacterial 16S rRNA)", "test": "ESI-MS binding to hp-AS", "design": "species or system E. coli", "details": "1 μM RNA", "method_in_brief": "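Hairpin RNA renatured in 100 mM NH4OAc (pH 6.7). 1 μM RNA mixed with peptide (0–375 μM), room temperature, 10 min, in 50% 2-propanol/100 mM NH4OAc pH 6.7, then ESI-MS. Fraction bound taken from summed complex versus free-RNA peak intensities. Salt series: 34 μM peptide at 30–200 mM NH4OAc. pH series: 34 μM peptide, 100 mM NH4OAc, pH 5.0–7.6.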"}, "A-site RNA over TAR RNA": {"system": "A-site RNA over TAR RNA", "test": "ESI-MS competition, A-site RNA versus TAR RNA", "type": "binding", "details": "data not shown"}, "[7]": {"system": "hp-AS (RNA, rRNA) GGCGUCACACCUUCGGGUGAAGUCGCC", "test": "ESI-MS titration", "details": "NH4+ 100 mM; apparent; 100 mM NH4OAc, 50% 2-propanol, pH 6.7, 25 °C"}, "other RNA targets": {"system": "other RNA targets", "test": "Preliminary in vitro solution binding studies"}, "HPVHHYQ peptide on beads [8]": {"target": "T1, HPVHHYQ peptide on beads", "T1 chain": "HPVHHYQ", "test": "bead fluorescence"}, "LPLTPLP peptide on beads [9]": {"target": "T2, LPLTPLP peptide on beads", "T2 chain": "LPLTPLP", "test": "bead fluorescence"}, "HPVHHYQ peptide on beads [10]": {"target": "T1, HPVHHYQ peptide on beads", "test": "bead ELISA"}, "LPLTPLP peptide on beads [11]": {"target": "T2, LPLTPLP peptide on beads", "test": "bead ELISA"}, "HPVHHYQ-NH2 peptide [12]": {"target": "T3, HPVHHYQ-NH2 peptide", "T3 chain": "HPVHHYQ-NH2", "test": "RNase A footprinting"}, "HPVHHYQ-NH2 peptide [13]": {"target": "T3, HPVHHYQ-NH2 peptide", "test": "RNase A footprinting"}, "HPVHHYQ-NH2 peptide [14]": {"target": "T3, HPVHHYQ-NH2 peptide", "test": "ITC"}}, "note": "Ends that are not written are not given here."}
{"molecule": "HPVHHYQ", "values": [{"measurement": "Bead ELISA binding to h17", "setting": "[1]", "result": "No binding was observed"}, {"measurement": "Bead ELISA response with A-site RNA", "setting": "[2]", "result": "much stronger response than LPLTPLP"}]}
{"molecule": "HPVHHYQ-NH2", "values": [{"measurement": "Residues protected from RNase A cleavage", "setting": "[3]", "result": "residues G1494 and U1495 are protected by the peptide"}, {"measurement": "Residues with enhanced RNase A cleavage", "setting": "[3]", "result": "enhanced at residues A1492 and A1493"}, {"measurement": "Enthalpy ΔH", "setting": "[4]", "result": "-0.56 ± 0.05", "unit": "kcal/mol"}, {"measurement": "Entropy −TΔS", "setting": "[4]", "result": "-6.5 ± 0.3", "unit": "kcal/mol"}, {"measurement": "Inhibition of in vitro protein synthesis", "setting": "[5]; 34 μM peptide, 37 °C, 1–2 h", "result": "no inhibition was observed"}, {"measurement": "Remaining (luciferase) enzyme activity", "setting": "[5]; 620 μM peptide, 37 °C, 1–2 h", "result": "approximately 50%"}, {"measurement": "IC50 compared with neomycin", "setting": "[5]; in vitro translation inhibition", "result": "high compared with the known antibiotic neomycin"}, {"measurement": "Effect of pH on ratio of free RNA to RNA-peptide complexes", "setting": "[6]; pH 5.0 to 7.6, 100 mM NH4OAc, 50% IPA, 34 μM peptide, data not shown", "result": "no significant change"}, {"measurement": "Kd", "setting": "[6]; read-out: Apparent dissociation constant (ESI-MS), 0–375 μM peptide, 100 mM NH4OAc, pH 6.7, 50% 2-propanol, 25 °C, 10 min, average of three independent experiments", "result": "29 ± 2", "unit": "µM"}, {"measurement": "Preference for A-site RNA over TAR RNA", "setting": "A-site RNA over TAR RNA", "result": "five-fold preference for the A-site RNA over TAR RNA"}]}
{"molecule": "H-HPVHHYQ-NH2", "values": [{"measurement": "Kd", "setting": "[7]", "result": "29 ± 2", "unit": "µM"}]}
{"molecule": "LPLTPLP", "values": [{"measurement": "Binding to other RNA targets", "setting": "other RNA targets", "result": "binds to other RNA targets"}, {"measurement": "Bead ELISA binding to h17", "setting": "[1]", "result": "No binding was observed"}, {"measurement": "Bead ELISA response with A-site RNA", "setting": "[2]", "result": "bind to the A-site RNA"}]}
{"molecule": "GGCAGAUCUCAGCCUGGGAGCUGUCUGCC (structured_RNA)", "note": "[F-TAR]", "values": [{"measurement": "binding result", "setting": "HPVHHYQ peptide on beads [8]", "result": "no binding"}, {"measurement": "binding result", "setting": "LPLTPLP peptide on beads [9]", "result": "no binding"}]}
{"molecule": "GGCGUCGCUACUUCGGUAAAAGUCGCC (structured_RNA)", "note": "[F-human-hp-AS]", "values": [{"measurement": "binding result", "setting": "HPVHHYQ peptide on beads [8]", "result": "no binding"}, {"measurement": "binding result", "setting": "LPLTPLP peptide on beads [9]", "result": "no binding"}]}
{"molecule": "GGCGUCACACCUUCGGGUGAAGUCGCC (structured_RNA)", "note": "[F-hp-AS]", "values": [{"measurement": "binding result", "setting": "LPLTPLP peptide on beads [9]", "result": "binds"}]}
{"molecule": "B1", "values": [{"measurement": "binding result", "setting": "HPVHHYQ peptide on beads [10]", "result": "no binding"}, {"measurement": "binding result", "setting": "LPLTPLP peptide on beads [11]", "result": "no binding"}]}
{"molecule": "GGCGUCACACCUUCGGGUGAAGUCGCC (structured_RNA)", "note": "[hp-AS]", "values": [{"measurement": "Kd", "setting": "HPVHHYQ-NH2 peptide [12]", "result": "16 ± 4", "unit": "µM"}, {"measurement": "Kd", "setting": "HPVHHYQ-NH2 peptide [13]", "result": "18 ± 4", "unit": "µM"}, {"measurement": "Kd", "setting": "HPVHHYQ-NH2 peptide [14]", "result": "2 ± 0.4", "unit": "µM"}]}
